Data taken from ChEMBL document CHEMBL3091364, “Benzyloxybenzylammonium chlorides: Simple amine salts that display anticonvulsant activity” (Bioorg Med Chem, 2013).

What was measured:
[1] = biological target: D(1B) dopamine receptor (Homo sapiens) (UniProt P21918); test: Inhibition of dopaminergic D5 receptor (unknown origin) at 10 uM relative to control
[2] = biological target: Histamine H2 receptor (Homo sapiens) (UniProt P25021); test: Inhibition of histamine H2 receptor (unknown origin) at 10 uM relative to control
[3] = biological target: Histamine H1 receptor (Homo sapiens) (UniProt P35367); test: Inhibition of histamine H1 receptor (unknown origin) at 10 uM relative to control
[4] = biological target: D(1A) dopamine receptor (Homo sapiens) (UniProt P21728); test: Inhibition of dopaminergic D1 receptor (unknown origin) at 10 uM relative to control
[5] = biological target: T1, Muscarinic acetylcholine receptor M5 (Homo sapiens) (UniProt P08912); test: Inhibition of muscarinergic M5 receptor (unknown origin) at 10 uM relative to control
T1 sequence (whole entry): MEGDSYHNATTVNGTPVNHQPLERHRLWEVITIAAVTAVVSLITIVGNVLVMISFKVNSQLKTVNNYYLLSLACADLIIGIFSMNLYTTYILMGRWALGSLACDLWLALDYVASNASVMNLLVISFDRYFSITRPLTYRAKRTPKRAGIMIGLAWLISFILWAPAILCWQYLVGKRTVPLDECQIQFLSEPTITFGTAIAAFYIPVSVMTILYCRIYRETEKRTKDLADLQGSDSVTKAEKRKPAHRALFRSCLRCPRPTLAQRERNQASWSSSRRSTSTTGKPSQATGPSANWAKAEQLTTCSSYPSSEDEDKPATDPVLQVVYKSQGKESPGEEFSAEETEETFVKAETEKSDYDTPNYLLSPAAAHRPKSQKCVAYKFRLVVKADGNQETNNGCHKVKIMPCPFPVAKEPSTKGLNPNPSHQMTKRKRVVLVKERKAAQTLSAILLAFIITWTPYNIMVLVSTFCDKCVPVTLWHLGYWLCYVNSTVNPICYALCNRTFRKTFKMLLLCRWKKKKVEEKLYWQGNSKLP

[6] = biological target: Beta-2 adrenergic receptor (Homo sapiens) (UniProt P07550); test: Inhibition of adrenergic beta-2 receptor (unknown origin) at 10 uM relative to control
[7] = biological target: T2, Alpha-1A adrenergic receptor (Homo sapiens) (UniProt P35348); test: Inhibition of adrenergic alpha-1A receptor (unknown origin) at 10 uM relative to control
T2 sequence (whole entry): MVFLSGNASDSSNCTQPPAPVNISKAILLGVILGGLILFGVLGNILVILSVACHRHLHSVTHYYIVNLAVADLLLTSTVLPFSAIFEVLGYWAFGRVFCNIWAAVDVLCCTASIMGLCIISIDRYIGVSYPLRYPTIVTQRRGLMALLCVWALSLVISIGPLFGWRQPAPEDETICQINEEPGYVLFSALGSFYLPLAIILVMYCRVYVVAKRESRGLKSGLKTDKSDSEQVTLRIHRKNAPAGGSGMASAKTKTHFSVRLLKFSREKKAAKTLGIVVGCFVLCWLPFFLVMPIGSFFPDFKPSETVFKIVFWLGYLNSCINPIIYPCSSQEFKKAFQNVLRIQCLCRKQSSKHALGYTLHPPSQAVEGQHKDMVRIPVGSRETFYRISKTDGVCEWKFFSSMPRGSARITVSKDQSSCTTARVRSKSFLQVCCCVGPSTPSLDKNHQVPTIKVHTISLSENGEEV

[8] = Toxicity in po dosed albino Sprague-Dawley rat assessed as behavioral changes measured at 0.25 to 4 hrs; format: organism-based; conditions: in vivo
Procedure, shortened: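 Male albino Sprague-Dawley rats given compound intraperitoneally or orally (NINDS ASP); neurological impairment judged from behavioral toxicity effects. Preset screening doses (e.g., 30 mg/kg); for adequately active compounds, TD50 (mg/kg, 95% confidence intervals) derived from dose–effect data at time of peak effect.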

[9] = biological target: T3, Muscarinic acetylcholine receptor M2 (Homo sapiens) (UniProt P08172); test: Inhibition of muscarinergic M2 receptor (unknown origin) at 10 uM relative to control
T3 sequence (whole entry): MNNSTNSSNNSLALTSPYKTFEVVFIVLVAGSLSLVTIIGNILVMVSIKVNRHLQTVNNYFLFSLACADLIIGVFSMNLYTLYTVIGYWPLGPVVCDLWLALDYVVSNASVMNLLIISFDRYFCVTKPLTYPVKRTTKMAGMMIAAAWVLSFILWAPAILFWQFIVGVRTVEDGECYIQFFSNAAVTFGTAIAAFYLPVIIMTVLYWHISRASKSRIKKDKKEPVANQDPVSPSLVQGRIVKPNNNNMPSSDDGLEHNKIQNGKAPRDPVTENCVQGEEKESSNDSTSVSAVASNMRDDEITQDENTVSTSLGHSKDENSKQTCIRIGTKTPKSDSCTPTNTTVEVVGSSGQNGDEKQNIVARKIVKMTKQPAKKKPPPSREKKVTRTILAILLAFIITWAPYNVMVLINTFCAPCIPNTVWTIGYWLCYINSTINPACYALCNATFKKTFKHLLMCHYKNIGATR

[10] = biological target: Muscarinic acetylcholine receptor M3 (Homo sapiens) (UniProt P20309); test: Inhibition of muscarinergic M3 receptor (unknown origin) at 10 uM relative to control
[11] = biological target: T4, Alpha-2B adrenergic receptor (Homo sapiens) (UniProt P18089); test: Inhibition of adrenergic alpha-2B receptor (unknown origin) at 10 uM relative to control
T4 sequence (whole entry): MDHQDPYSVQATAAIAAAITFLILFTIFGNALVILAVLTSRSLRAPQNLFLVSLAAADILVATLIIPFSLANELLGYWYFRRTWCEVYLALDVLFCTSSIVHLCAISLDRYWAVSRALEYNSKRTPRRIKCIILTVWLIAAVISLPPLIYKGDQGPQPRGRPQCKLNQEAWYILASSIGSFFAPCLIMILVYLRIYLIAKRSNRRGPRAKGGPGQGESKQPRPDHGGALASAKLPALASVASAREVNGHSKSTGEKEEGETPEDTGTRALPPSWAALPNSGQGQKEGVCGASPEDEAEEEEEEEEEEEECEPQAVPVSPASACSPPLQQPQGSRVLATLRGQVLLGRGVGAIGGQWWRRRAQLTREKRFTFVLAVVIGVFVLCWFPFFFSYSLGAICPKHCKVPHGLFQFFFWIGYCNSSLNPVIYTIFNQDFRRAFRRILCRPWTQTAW

[12] = biological target: Delta-type opioid receptor (Homo sapiens) (UniProt P41143); test: Inhibition of delta opioid receptor (unknown origin) at 10 uM relative to control
Homo sapiens = organism: Homo sapiens; test: Inhibition of sigma-2 receptor (unknown origin) at 10 uM relative to control
[13] = Solubility of the compound in water at 300 uM; format: physicochemical
Procedure, shortened: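 Hydrochloride salts checked for dissolution in water at 300 µM.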

Sequence of D(1A) dopamine receptor (Homo sapiens) (P21728 whole entry): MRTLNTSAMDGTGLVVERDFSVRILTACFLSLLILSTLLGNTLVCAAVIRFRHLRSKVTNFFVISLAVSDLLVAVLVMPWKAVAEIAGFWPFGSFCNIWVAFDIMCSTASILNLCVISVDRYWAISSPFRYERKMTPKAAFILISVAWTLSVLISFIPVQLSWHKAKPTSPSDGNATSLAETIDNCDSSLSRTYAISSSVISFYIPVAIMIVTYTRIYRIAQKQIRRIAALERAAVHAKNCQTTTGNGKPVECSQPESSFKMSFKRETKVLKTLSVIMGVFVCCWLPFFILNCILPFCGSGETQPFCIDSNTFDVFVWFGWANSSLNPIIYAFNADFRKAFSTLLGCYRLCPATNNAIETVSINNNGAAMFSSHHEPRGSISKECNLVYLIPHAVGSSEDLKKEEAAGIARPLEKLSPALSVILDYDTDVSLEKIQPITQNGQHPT
Sequence of Delta-type opioid receptor (Homo sapiens) (P41143 whole entry): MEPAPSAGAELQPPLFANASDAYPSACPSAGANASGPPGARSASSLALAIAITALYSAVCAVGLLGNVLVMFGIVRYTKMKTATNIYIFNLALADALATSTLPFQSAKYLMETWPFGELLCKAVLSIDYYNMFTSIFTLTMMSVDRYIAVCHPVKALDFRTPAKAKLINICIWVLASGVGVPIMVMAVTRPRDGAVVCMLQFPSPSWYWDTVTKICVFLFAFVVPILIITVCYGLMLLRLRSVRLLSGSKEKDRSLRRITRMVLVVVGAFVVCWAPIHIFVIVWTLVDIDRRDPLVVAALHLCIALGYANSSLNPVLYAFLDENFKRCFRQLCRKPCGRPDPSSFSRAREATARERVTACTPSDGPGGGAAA
Sequence of D(1B) dopamine receptor (Homo sapiens) (P21918 whole entry): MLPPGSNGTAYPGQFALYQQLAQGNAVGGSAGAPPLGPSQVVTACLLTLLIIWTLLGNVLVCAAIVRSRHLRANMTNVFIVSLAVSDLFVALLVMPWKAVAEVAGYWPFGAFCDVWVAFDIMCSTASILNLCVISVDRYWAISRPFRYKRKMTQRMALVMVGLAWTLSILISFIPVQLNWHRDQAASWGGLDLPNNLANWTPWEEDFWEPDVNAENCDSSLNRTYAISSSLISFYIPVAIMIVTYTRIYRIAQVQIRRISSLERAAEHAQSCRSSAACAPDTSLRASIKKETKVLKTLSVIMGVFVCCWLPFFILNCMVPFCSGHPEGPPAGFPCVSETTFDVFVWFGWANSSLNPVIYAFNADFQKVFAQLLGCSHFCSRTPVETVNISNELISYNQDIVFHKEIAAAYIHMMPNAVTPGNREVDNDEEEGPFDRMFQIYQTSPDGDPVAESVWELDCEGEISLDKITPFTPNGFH
Sequence of Muscarinic acetylcholine receptor M3 (Homo sapiens) (P20309 whole entry, looked up): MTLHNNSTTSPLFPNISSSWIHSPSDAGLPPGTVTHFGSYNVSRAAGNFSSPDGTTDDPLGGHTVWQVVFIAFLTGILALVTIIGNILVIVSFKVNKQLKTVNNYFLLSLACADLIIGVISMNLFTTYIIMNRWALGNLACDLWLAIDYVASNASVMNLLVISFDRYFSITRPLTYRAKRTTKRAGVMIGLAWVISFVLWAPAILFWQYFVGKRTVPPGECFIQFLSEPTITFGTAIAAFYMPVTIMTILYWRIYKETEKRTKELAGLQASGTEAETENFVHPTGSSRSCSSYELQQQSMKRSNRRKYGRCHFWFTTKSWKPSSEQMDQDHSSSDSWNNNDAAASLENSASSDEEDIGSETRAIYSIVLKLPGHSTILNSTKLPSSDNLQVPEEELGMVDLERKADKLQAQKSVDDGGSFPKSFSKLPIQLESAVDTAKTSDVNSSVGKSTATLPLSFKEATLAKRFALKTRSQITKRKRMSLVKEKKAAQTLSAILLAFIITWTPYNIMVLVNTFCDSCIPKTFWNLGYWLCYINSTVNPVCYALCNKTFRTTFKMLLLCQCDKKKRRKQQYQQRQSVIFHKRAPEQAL
Sequence of Beta-2 adrenergic receptor (Homo sapiens) (P07550 whole entry, looked up): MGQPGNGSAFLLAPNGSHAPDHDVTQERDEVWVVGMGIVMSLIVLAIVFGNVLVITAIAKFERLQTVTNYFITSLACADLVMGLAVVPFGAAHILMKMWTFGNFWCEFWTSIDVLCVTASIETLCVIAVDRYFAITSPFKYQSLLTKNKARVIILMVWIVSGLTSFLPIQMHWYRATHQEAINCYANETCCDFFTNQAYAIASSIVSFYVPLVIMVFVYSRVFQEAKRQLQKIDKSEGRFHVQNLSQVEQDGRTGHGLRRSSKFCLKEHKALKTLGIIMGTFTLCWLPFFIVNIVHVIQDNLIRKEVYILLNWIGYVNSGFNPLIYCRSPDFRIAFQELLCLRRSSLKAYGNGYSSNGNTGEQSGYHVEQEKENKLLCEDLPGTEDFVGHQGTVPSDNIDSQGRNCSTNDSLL
Sequence of Histamine H1 receptor (Homo sapiens) (P35367 whole entry): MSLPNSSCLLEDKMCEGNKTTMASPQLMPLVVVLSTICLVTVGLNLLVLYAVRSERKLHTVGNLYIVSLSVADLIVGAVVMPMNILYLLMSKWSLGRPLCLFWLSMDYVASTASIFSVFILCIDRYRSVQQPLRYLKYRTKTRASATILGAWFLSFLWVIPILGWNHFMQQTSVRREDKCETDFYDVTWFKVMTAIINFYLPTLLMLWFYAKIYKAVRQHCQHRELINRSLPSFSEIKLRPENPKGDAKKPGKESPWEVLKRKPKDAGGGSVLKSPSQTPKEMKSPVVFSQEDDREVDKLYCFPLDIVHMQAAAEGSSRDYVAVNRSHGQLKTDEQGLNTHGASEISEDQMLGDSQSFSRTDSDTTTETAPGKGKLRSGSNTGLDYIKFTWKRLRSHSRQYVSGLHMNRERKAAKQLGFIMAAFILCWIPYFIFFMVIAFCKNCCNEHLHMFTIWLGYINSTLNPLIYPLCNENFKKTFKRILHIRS
Sequence of Histamine H2 receptor (Homo sapiens) (P25021 whole entry): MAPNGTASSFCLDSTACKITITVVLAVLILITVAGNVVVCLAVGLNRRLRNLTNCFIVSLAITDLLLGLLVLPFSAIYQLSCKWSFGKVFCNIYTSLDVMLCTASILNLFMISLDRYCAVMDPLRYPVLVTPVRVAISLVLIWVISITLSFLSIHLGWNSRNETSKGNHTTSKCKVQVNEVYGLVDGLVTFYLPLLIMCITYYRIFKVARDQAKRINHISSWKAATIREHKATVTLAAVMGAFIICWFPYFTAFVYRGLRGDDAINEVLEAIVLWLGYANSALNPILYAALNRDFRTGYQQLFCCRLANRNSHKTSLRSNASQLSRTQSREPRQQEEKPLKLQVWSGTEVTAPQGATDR

Structure (SMILES)	inhibition [1]	inhibition [2]	inhibition [3]	inhibition [4]	inhibition [5]	inhibition [6]	inhibition [7]	inhibition [9]	inhibition [10]	inhibition [11]	inhibition [12]	inhibition (Homo sapiens)	solubility [13]	TD50 [8]
Cl.NCc1ccc(OCc2ccc(Cl)cc2)cc1	6.4%	16.8%	0.3%	7.6%	13.6%	17.1%	-9.4%	10.9%	13.7%	51.6%	13%	79.2%	soluble	> 30 mg/kg
Cl.NCc1ccc(OCc2ccc(OC(F)(F)F)cc2)cc1	3.5%	-2.7%	14.7%	-9.4%	1.7%	9.1%	–	1.9%	-6.5%	49.9%	21%	86.4%	soluble	> 30 mg/kg
Cl.NCc1ccc(OCc2cccc(OC(F)(F)F)c2)cc1	0.4%	4.2%	12.1%	-3.3%	0.8%	-8.1%	–	4.5%	-3.5%	44.3%	0.9%	87.5%	soluble	> 30 mg/kg
Cl.NCc1ccc(OCc2ccc(F)cc2)cc1	1%	29.7%	-5.8%	-1.9%	6.4%	2.2%	-7.5%	12.6%	7%	37%	17%	67.6%	soluble	> 30 mg/kg

Now from value to compound, other results behind:

inhibition [1]	inhibition [2]	inhibition [3]	inhibition [4]	inhibition [5]	inhibition [6]	inhibition [7]	inhibition [9]	inhibition [10]	inhibition [11]	inhibition [12]	inhibition (Homo sapiens)	solubility [13]	Structure (SMILES)	TD50 [8]
2.3%	1.6%	6.7%	-0.2%	-8.5%	17.4%	–	-7.5%	12.7%	30.9%	17%	71.6%	soluble	Cl.NCc1ccc(OCc2ccccc2F)cc1	> 30 mg/kg
1.9%	-4%	7.6%	-6%	-2.7%	11.8%	12.8%	-2.5%	1%	27.3%	22%	56.6%	soluble	Cl.NCc1ccc(OCc2ccccc2)cc1	> 30 mg/kg
-0.5%	–	5.2%	-1.1%	–	9.2%	–	-6%	-2.1%	51.3%	18%	58.4%	soluble	Cl.NCc1ccc(OCc2cccc(F)c2)cc1	> 30 mg/kg
-1.6%	-7.4%	1.4%	2.9%	17.7%	-5.7%	–	13.1%	11.9%	72%	17%	80.5%	soluble	Cl.NCc1ccc(OCc2cccc(Cl)c2)cc1	> 30 mg/kg
3.9%	5.8%	15.6%	-2.5%	0.4%	5%	-9.7%	3.8%	19.5%	29.5%	23%	89.8%	soluble	Cl.NCc1ccc(OCc2ccccc2OC(F)(F)F)cc1	> 30 mg/kg
